Results from ChEMBL document CHEMBL4270517, “New 6- and 7-heterocyclyl-1H-indole derivatives as potent tubulin assembly and cancer cell growth inhibitors” (Eur J Med Chem, 2018).
The source made the active and inactive calls. No cut-off for these calls is given here.

Columns and labels:
Tubulin = test: Inhibition of tubulin polymerization (unknown origin) preincubated for 15 mins followed by GTP addition measured for 20 mins by spectrophotometric method; assay type: protein-complex assay, Homo sapiens
In short: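 Purified tubulin at 10 µM in 0.8 M monosodium glutamate pH 6.6 with 4% DMSO and varying compound; preincubated 15 min at 30 °C, chilled on ice, GTP to 0.4 mM added, turbidity at 350 nm followed 20 min at 30 °C. Extent of assembly measured; IC50 derived.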

Tubulin (Homo sapiens) [1] = target: T1, Tubulin (Homo sapiens) (UniProt P68371+Q9H4B7+P0DPH7+P68366+Q13509+Q71U36+P04350+Q3ZCM7+P07437+P68363+Q9BQE3+Q6PEY2+Q13885+Q9BVA1+Q9BUF5); test: Inhibition of [3H]colchicine binding to tubulin (unknown origin) at 5 uM after 10 mins relative to control; assay type: protein-complex assay
MCF7 = test: Growth inhibition of human MCF7 cells after 96 hrs by trypan blue exclusion assay; assay type: functional, cell-based; settings: MCF7, 96 h
OVCAR-8 = test: Growth inhibition of human OVCAR8 cells after 96 hrs by trypan blue exclusion assay; assay type: functional, cell-based; settings: OVCAR-8, 96 h
NCI/ADR-RES = test: Growth inhibition of human NCI/ADR-RES cells after 96 hrs by trypan blue exclusion assay; assay type: functional, cell-based
Tubulin (Homo sapiens) [2] = target: T1, Tubulin (Homo sapiens); test: Inhibition of tubulin polymerization in human HeLa cells assessed as fragmented or multipolar spindles formation at 20 to 50 nM by DAPI staining based immunofluorescence analysis; assay type: cell-based
In short: (§1)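 HeLa cells on poly-L-lysine coverslips treated 24 h with 20–100 nM compound, fixed in methanol 6 min, immunostained for α-tubulin (FITC secondary), DNA counterstained with DAPI; spindle and microtubule morphology of mitotic cells examined by epifluorescence microscopy with 100× oil objective.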

Tubulin (Homo sapiens) [3] = target: T1, Tubulin (Homo sapiens); test: Inhibition of tubulin polymerization in human HeLa cells assessed as microtubule asters formation at 100 nM by DAPI staining based immunofluorescence analysis; assay type: cell-based; in short: as §1
Tubulin (Homo sapiens) [4] = target: T1, Tubulin (Homo sapiens); test: Inhibition of tubulin polymerization in human HeLa cells assessed as formation of sparse tubulin foci at >= 50 nM by DAPI staining based immunofluorescence analysis; assay type: cell-based; in short: as §1
Tubulin (Homo sapiens) [5] = target: T1, Tubulin (Homo sapiens); test: Inhibition of tubulin polymerization in human HeLa cells assessed as fragmented or multipolar spindles formation at 20 nM by DAPI staining based immunofluorescence analysis; assay type: cell-based; in short: as §1
HeLa = test: Induction of cell death in human HeLa cells at 20 nM after 24 hrs by annexin V-FITC staining based flow cytometry
HepG2 = test: Growth inhibition of human HepG2 cells after 48 hrs by MTT assay; assay type: functional, cell-based; settings: HepG2, 48 h

SMILES | IC50 (Tubulin) | inhibition (Tubulin (Homo sapiens) [1]) | also measured
COc1cc(Sc2c[nH]c3ccc(-c4ccco4)cc23)cc(OC)c1OC | 870 nM | 81% | 
COc1ccc(/C=C\c2cc(OC)c(OC)c(OC)c2)cc1O [COMBRETASTATIN A4] |  |  | IC50 (MCF7): 5 to 13 nM; IC50 (OVCAR-8): 4 nM; IC50 (NCI/ADR-RES): 3.5 nM
COc1cc(Sc2c[nH]c3c(-c4cccs4)cccc23)cc(OC)c1OC | 570 nM | 89% | inhibition (Tubulin (Homo sapiens) [2]): Active; inhibition (Tubulin (Homo sapiens) [3]): Active
COc1cc(Sc2c[nH]c3cc(-c4ccsc4)ccc23)cc(OC)c1OC | 580 nM | 97% | inhibition (Tubulin (Homo sapiens) [4]): Active; inhibition (Tubulin (Homo sapiens) [5]): Active
COc1cc(Sc2c[nH]c3ccc(-c4cccs4)cc23)cc(OC)c1OC | 1300 nM | 76% | 
COc1cc(C(=O)c2c[nH]c3cc(-c4ccsc4)ccc23)cc(OC)c1OC | 600 nM | 94% | 
COc1cc(Sc2c[nH]c3c(-c4ccco4)cccc23)cc(OC)c1OC | 640 nM | 95% | 
COc1cc(Sc2c[nH]c3c(-c4ccsc4)cccc23)cc(OC)c1OC | 1300 nM | 77% | 
COc1cc(Sc2c(-c3cccs3)[nH]c3ccccc23)cc(OC)c1OC | 740 nM | 88% | 
COc1cc(Sc2c[nH]c3ccc(-c4ccoc4)cc23)cc(OC)c1OC | 1800 nM | 63% | 
COc1cc(Sc2c[nH]c3ccc(-c4ccsc4)cc23)cc(OC)c1OC | 1700 nM | 72% | 
COc1cc(Sc2c[nH]c3cc(-c4ccoc4)ccc23)cc(OC)c1OC | 2300 nM | 90% | 
COc1cc(Sc2c[nH]c3cc(-c4cccs4)ccc23)cc(OC)c1OC | 470 nM | 95% | 
COc1cc(Sc2c[nH]c3cc(-c4ccco4)ccc23)cc(OC)c1OC | 590 nM | 97% | 
CC[C@]1(O)C[C@@H]2CN(CCc3c([nH]c4ccccc34)[C@@](C(=O)OC)(c3cc4c(cc3OC)N(C)[C@H]3[C@@](O)(C(=O)OC)[C@H](OC(C)=O)[C@]5(CC)C=CCN6CC[C@]43[C@@H]65)C2)C1 |  |  | Activity (HeLa): Active
CC(=O)O[C@H]1C(=O)[C@@]2(C)[C@H]([C@H](OC(=O)c3ccccc3)[C@]3(O)C[C@H](OC(=O)[C@H](O)[C@@H](NC(=O)c4ccccc4)c4ccccc4)C(C)=C1C3(C)C)[C@]1(OC(C)=O)CO[C@@H]1C[C@@H]2O [PACLITAXEL] |  |  | IC50 (MCF7): 5.5 nM; IC50 (HepG2): 2660 nM; IC50 (OVCAR-8): 4 nM; IC50 (NCI/ADR-RES): 3100 nM

More lines, main results first:

IC50 (Tubulin) | inhibition (Tubulin (Homo sapiens) [1]) | SMILES | also measured
2600 nM | 48% | COc1cc(C(=O)c2c[nH]c3c(-c4cccs4)cccc23)cc(OC)c1OC | 
1300 nM | 86% | COc1cc(Sc2c[nH]c3c(-c4ccoc4)cccc23)cc(OC)c1OC | 
6200 nM |  | COc1cc(C(=O)c2c[nH]c3c(-c4ccsc4)cccc23)cc(OC)c1OC | 
3000 nM | 29% | COc1cc(C(=O)c2c[nH]c3c(-c4ccoc4)cccc23)cc(OC)c1OC | 
380 nM | 96% | COc1cc(C(=O)c2c[nH]c3cc(-c4cccs4)ccc23)cc(OC)c1OC | 
 | 70% | COc1cc(C(=O)c2c[nH]c3c(-c4ccco4)cccc23)cc(OC)c1OC | 
760 nM | 96% | COc1cc(C(=O)c2c[nH]c3cc(-c4ccco4)ccc23)cc(OC)c1OC | 
610 nM | 96% | COc1cc(C(=O)c2c[nH]c3cc(-c4ccoc4)ccc23)cc(OC)c1OC | 
